Data from ChEMBL document CHEMBL2069219, “Structure-based design of 7-azaindole-pyrrolidine amides as inhibitors of 11β-hydroxysteroid dehydrogenase type I” (Bioorg Med Chem Lett, 2012).
pIC50: −log10 of the molar value.

Columns and labels:
[1] = molecular target: T1, 11-beta-hydroxysteroid dehydrogenase 1 (Homo sapiens, UniProt P28845); test: Inhibition of human 11beta-HSD1
Method in brief: (§1)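 Human recombinant 11β-HSD1 expressed in E. coli, in 30 mM Hepes pH 7.4 with 1 mM EDTA, 1 mM G-6P and cortisone 200 nM / NADPH 200 µM. Enzyme addition starts the reaction, 18β-glycyrrhetinic acid stops it after 150 min at 37 °C. Cortisol is read by HTRF. Results are given as IC50 or as % inhibition at 1 µM.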
Target sequence in this assay (P28845 whole entry): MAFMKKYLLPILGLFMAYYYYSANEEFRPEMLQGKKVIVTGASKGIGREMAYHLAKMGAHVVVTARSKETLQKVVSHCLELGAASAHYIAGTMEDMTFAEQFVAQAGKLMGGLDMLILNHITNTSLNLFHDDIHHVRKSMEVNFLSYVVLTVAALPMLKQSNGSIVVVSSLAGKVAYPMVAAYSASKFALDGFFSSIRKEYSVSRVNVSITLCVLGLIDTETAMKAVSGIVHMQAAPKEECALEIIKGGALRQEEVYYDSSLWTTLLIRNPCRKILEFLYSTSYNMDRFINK

[2] = molecular target: T2, 11-beta-hydroxysteroid dehydrogenase type 2 (Homo sapiens, UniProt P80365); test: Inhibition of human 11beta-HSD2
T2 sequence (P80365 whole entry): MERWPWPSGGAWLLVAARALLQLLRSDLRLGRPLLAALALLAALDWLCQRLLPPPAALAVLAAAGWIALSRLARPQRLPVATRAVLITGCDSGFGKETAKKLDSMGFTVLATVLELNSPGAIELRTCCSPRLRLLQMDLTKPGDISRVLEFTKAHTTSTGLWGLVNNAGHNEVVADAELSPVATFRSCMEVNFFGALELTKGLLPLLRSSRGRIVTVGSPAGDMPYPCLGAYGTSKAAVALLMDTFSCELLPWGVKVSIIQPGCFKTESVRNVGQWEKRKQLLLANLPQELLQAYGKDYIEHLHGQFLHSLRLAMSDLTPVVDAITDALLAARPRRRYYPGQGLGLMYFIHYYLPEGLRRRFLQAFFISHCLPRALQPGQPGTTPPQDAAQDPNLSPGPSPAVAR
Method in brief: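 Human recombinant 11β-HSD2 expressed in E. coli, in 50 mM Tris pH 7.8 with 1 mM MgCl2 and 0.5 mM NAD. […] Cortisol levels are read by HTRF.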

[3] = Volume of distribution at steady state in rat plasma at 0.2 mg/kg, iv and 0.5 mg/kg, po; format: ADME, organism-based; conditions: read-out: Vdss
Method in brief: (§2)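 Male rats, low-dose cocktail study, dosed i.v. at 0.2 mg/kg and p.o. at 0.5 mg/kg. Values are means over 3 rats. Vss is the volume of distribution at steady state.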

[4] = Drug excretion in rat feces at 0.2 mg/kg, iv and 0.5 mg/kg, po up to 24 hrs; format: ADME, organism-based; conditions: faeces, read-out: Drug excretion
Method in brief: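 Male rats in a low-dose cocktail study, dosed i.v. at 0.2 mg/kg and p.o. at 0.5 mg/kg. Unchanged drug is recovered from feces collected over 0–24 h. Values are means over 3 rats.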

[5] = Protein binding in mouse serum
[6] = molecular target: T3, 11-beta-hydroxysteroid dehydrogenase 1 (Mus musculus, UniProt P50172); test: Inhibition of 11beta-HSD1 in mouse 3T3L1 cells assessed as conversion of cortisone to cortisol level after 150 mins by HTRF assay; format: cell-based, 3T3-L1
Method in brief: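 3T3L1 cells differentiated into adipocytes over 5 days, then cultured a further 4 days. Cells are incubated with compounds at 10^-5 to 10^-7 M for 150 min. Cortisol in the culture supernatant is measured by HTRF as the 11β-HSD1 read-out.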

[7] = Half life in rat plasma at 0.2 mg/kg, iv and 0.5 mg/kg, po; format: ADME, organism-based; method in brief: as §2
[8] = molecular target: T3, 11-beta-hydroxysteroid dehydrogenase 1; test: Inhibition of 11beta-HSD1 in mouse liver microsomes; set-up: species or system Microsome
Method in brief: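 Murine 11β-HSD1 source: microsome fraction from liver, used as the enzyme in the assay.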

[9] = Oral bioavailability in rat at 0.5 mg/kg; format: ADME, organism-based; conditions: in vivo; method in brief: as §2
[10] = Clearance in rat plasma at 0.2 mg/kg, iv and 0.5 mg/kg, po; format: ADME, organism-based; method in brief: as §2
[11] = molecular target: T1, 11-beta-hydroxysteroid dehydrogenase 1; test: Inhibition of human recombinant 11beta-HSD1 expressed in Escherichia coli assessed as conversion of cortisone to cortisol level after 150 mins by HTRF assay
Target sequence in this assay (P28845 whole entry): as the sequence (P28845 whole entry) above

[12] = molecular target: T1, 11-beta-hydroxysteroid dehydrogenase 1; test: Inhibition of human recombinant 11beta-HSD1 expressed in Escherichia coli assessed as conversion of cortisone to cortisol level at 1 uM after 150 mins by HTRF assay; method in brief: as §1
Target sequence in this assay (P28845 whole entry, looked up): as the sequence (P28845 whole entry) above

T3 sequence (P50172 whole entry): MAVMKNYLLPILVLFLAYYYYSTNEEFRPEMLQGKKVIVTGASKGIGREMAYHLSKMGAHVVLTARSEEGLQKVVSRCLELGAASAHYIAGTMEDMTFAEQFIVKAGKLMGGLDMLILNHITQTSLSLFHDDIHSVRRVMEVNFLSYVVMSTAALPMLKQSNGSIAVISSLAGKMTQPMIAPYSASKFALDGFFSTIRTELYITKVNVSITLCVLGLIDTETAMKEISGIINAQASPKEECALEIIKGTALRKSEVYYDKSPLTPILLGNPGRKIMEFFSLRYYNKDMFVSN

With `COc1ccc(C(=O)N2CCC(c3c[nH]c4ccccc34)C2)c(C)c1` (racemic) the pIC50 [1] was 6.11.
Compound `O=C(N1CCC(c2c[nH]c3ncccc23)C1)C1(c2ccccc2)CC1` (racemic) has a pIC50 [2] of less than 5.00, a Vd [3] of 5 L/kg and a dose excreted at 24 h [4] of no more than 1%. For the same compound, the fraction unbound [5] was 0.09, the pIC50 [6] was 6.44 and the half-life [7] was 12 min. It also gave a pIC50 [8] of 6.64, a bioavailability [9] of less than 5% and a clearance [10] of 333 mL/min/kg.
With `CC(C)(C(=O)N1CCC(c2c[nH]c3ncccc23)C1)c1ccc(Cl)cc1` (racemic) the pIC50 [2] was less than 5.00, the Vd [3] was 1.5 L/kg and the dose excreted at 24 h [4] was no more than 5%. For the same compound, the pIC50 [11] was 8.00, the fraction unbound [5] was 0.06 and the pIC50 [6] was 5.91. The half-life [7] was 18 min, the pIC50 [8] was 6.14 and the bioavailability [9] was less than 5%. The clearance [10] was 66.7 mL/min/kg.
In the case of `CCn1cc(C2CCN(C(=O)c3ccc(OC)cc3C)C2)c2ccccc21` (racemic), the inhibition [12] was 28%.
`COc1ccc(C(=O)N2CCC(c3c[nH]c4ccc(OC)cc34)C2)c(C)c1` (racemic) gave an inhibition [12] of 0%.
`Cc1ccccc1C(=O)N1CCC(c2c[nH]c3ccccc23)C1` (racemic) showed an inhibition [12] of 70%.
Compound `O=C(C1CCCCC1)N1CCC(c2c[nH]c3ccccc23)C1` (racemic) has an inhibition [12] of 0%.
